ChEMBL document CHEMBL1154266, “Synthesis, conformational analysis, and biological evaluation of 19-nor-vitamin D3 analogues with A-ring modifications” (J Med Chem, 2009)
“And” between values parts separate entries of the source, which are not always exact repeats. Equal values may be shown once.

What was measured:
[1] = system: MCF7; assay: Antiproliferative activity against human MCF7 cells at EC50 after 72 hrs by [3H]thymidine incorporation assay relative to 1-alpha,25-(OH)2D3; type: functional
How it was run: (§1)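 MCF-7 breast cancer cells; proliferation read by [³H]thymidine incorporation. Inhibition was scored at 10^-6 M, and the concentration giving half-maximal response was derived. Values are mean ± SD, n = 3.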

[2] = molecular target: T1, Vitamin D3 receptor (Sus scrofa) (UniProt A3RGC1); assay: Displacement of [3H]1-alpha,25-(OH)2D3 from VDR in pig intestinal mucosa at EC50 relative to 1-alpha,25-(OH)2D3; type: tissue-based
T1 sequence (whole entry): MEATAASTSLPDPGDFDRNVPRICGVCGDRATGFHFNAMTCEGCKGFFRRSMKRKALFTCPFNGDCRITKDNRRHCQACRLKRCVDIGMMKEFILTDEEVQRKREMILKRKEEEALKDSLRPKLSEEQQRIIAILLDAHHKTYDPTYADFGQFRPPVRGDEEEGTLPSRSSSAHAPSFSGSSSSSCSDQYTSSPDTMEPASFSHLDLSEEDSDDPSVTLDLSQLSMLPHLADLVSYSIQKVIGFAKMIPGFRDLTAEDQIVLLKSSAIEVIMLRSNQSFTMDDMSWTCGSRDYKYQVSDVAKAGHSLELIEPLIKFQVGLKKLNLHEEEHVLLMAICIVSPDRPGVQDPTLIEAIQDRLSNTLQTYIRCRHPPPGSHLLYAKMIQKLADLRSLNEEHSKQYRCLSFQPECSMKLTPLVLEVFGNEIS
How it was run: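 Binding to vitamin D receptor (VDR), […]. Values are mean ± SD, n = 3.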

[3] = system: Mus musculus; assay: Toxicity in NMRI mouse assessed as induction of calcemic effect at 40 ug/kg, ip daily for 7 consecutive days measured after day 7 by colorimetric assay; type: organism-based; conditions: in vivo, 0.04 mg/kg
How it was run: (§2)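 Mice received a daily injection of compound. The calcemic effect was read as the percent increase in serum calcium levels.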

[4] = molecular target: T1, Vitamin D3 receptor (Sus scrofa); assay: Ratio of 1-alpha,25-(OH)2D3 to compound affinity for binding to VDR in pig intestinal mucosa
[5] = system: Mus musculus; assay: Toxicity in NMRI mouse assessed as induction of calcemic effect at 20 ug/kg, ip daily for 7 consecutive days measured after day 7 by colorimetric assay; type: organism-based; conditions: in vivo, 0.02 mg/kg; how it was run: as §2
[6] = system: Mus musculus; assay: Toxicity in NMRI mouse assessed as increase in serum calcium level at 0.1 ug/kg, ip daily for 7 consecutive days measured after day 7 by colorimetric assay; type: organism-based; conditions: in vivo, 0.0001 mg/kg; how it was run: as §2
[7] = Toxicity in ip dosed NMRI mouse assessed as maximum tolerable dose inducing minimal increase in serum calcium level administered daily for 7 consecutive days measured after day 7 by colorimetric assay; type: organism-based; conditions: in vivo
[8] = system: MCF7; assay: Antiproliferative activity against human MCF7 cells at 1 uM after 72 hrs by [3H]thymidine incorporation assay; type: functional; how it was run: as §1
[9] = system: Mus musculus; assay: Toxicity in NMRI mouse assessed as induction of calcemic effect at 100 ug/kg, ip daily for 7 consecutive days measured after day 7 by colorimetric assay; type: organism-based; conditions: in vivo, 0.1 mg/kg; how it was run: as §2
[10] = system: Mus musculus; assay: Toxicity in NMRI mouse assessed as increase in serum calcium level at 100 ug/kg, ip daily for 7 consecutive days measured after day 7 by colorimetric assay; type: organism-based; conditions: in vivo, 0.1 mg/kg; how it was run: as §2
[11] = system: MCF7; assay: Ratio of 1-alpha,25-(OH)2D3 to compound antiproliferative activity against human MCF7 cells at EC50 after 72 hrs by [3H]thymidine incorporation assay; type: functional

| Activity [2] | Structure (SMILES) | Activity [1] [%] | other results |
| --- | --- | --- | --- |
| 5% | C[C@H](CCCC(C)(C)O)[C@H]1CC[C@H]2/C(=C/C=C3\C[C@@H](O)[C@H](O)[C@@H](O)C3)CCC[C@]12C | 5 | – |
| 0.4% | C[C@H](CCCC(C)(C)O)[C@H]1CC[C@H]2/C(=C/C=C3/C[C@@H](O)[C@@H]4O[C@@H]4C3)CCC[C@]12C | 1 | Activity [3]: Non-toxic |
| 20% and 10% | C[C@H](CCCC(C)(C)O)[C@H]1CC[C@H]2/C(=C/C=C3C[C@@H](O)C(O)[C@H](O)C3)CCC[C@]12C (stereo not given in full) [listing 1 of 2 here] | – | Ratio [4]: 5 and 10 |
| 0.4% | C[C@H](CCCC(C)(C)O)[C@H]1CC[C@H]2/C(=C/C=C3/C[C@@H](O)[C@H](O)[C@@H](O)C3)CCC[C@]12C | 5 | – |
| 25% | C[C@H](CCCC(C)(C)O)[C@H]1CC[C@H]2/C(=C/C=C3\C[C@@H](O)[C@@H]4O[C@@H]4C3)CCC[C@]12C | 16 | Activity [5]: Non-toxic |
| – | C=C1/C(=C\C=C2/CCC[C@]3(C)[C@@H]([C@H](C)CCCC(C)(C)O)CC[C@@H]23)C[C@@H](O)C[C@@H]1O [CALCITRIOL] | – | Activity [6]: 27%; MTD at 7 days [7]: 0.0001 mg/kg/day |
| – | C[C@H](CCCC(C)(C)O)[C@H]1CC[C@H]2/C(=C/C=C3C[C@@H](O)C(O)[C@H](O)C3)CCC[C@]12C (stereo not given in full) [listing 2 of 2 here] | 5 | – |
| – | [H][C@@]12CC[C@]([H])([C@H](C)CCCC(C)(C)O)[C@@]1(C)CCC/C2=C\C=C1\C[C@@H](O)[C@H](O)[C@H](O)C1 (stereo not given in full) | 20 | Activity [8]: 60%; Activity [9]: Non-toxic; Activity [10]: 13%; Ratio [11]: 5 |
